Experimental findings from ChEMBL document CHEMBL5038599, “Identification of Thiazoyl Guanidine Derivatives as Novel Antifungal Agents Inhibiting Ergosterol Biosynthesis for Treatment of Invasive Fungal Infections” (J Med Chem, 2021) are described below.

Series [1] is described as follows: Metabolic stability in human liver microsomes assessed as parent compound remaining at 0.5 uM incubated for 30 mins by LC/MS/MS analysis. To be noted: read-out: Stability. In kind it is ADME, Microsome. Summed up: (§1)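 Compound at 0.5 μM was incubated with liver microsomes at 0.5 mg protein/mL at 37 °C. Buffer was 50 mM Tris-HCl pH 7.4 with 150 mM KCl, 10 mM MgCl2 and 1 mM NADPH. Reactions were stopped at 0 and 30 min with MeCN/MeOH 1:1. Percent remaining was taken from LC/MS/MS peak area ratio, in duplicate.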
Background: Liver microsomes are vesicles of endoplasmic reticulum, rich in cytochrome P450 enzymes.

The nature of series [2]: Metabolic stability in rat liver microsomes assessed as parent compound remaining at 0.5 uM incubated for 30 mins by LC/MS/MS analysis. The class given is ADME, Microsome. Particulars: read-out: Stability. A digest of the protocol:
as §1

Series [3] concerns Mus musculus. Description: In vivo antifungal activity against Aspergillus fumigatus infected in ICR mouse assessed as log reduction in fungal burden with 18S rRNA in kidney at 30 mg/kg, iv administered at 2 to 50 hrs post-inoculation and measured after 60 hrs by RT-qPCR analysis. In kind it is functional. A digest of the protocol: (§2)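 Male ICR mice (5 weeks) were immunosuppressed with intraperitoneal cyclophosphamide, 150 mg/kg on day −4 and 100 mg/kg on day −1. Mice were infected intravenously with about 1.5 × 10⁵ conidia in saline. Tail-vein dosing was at 2, 16, 21, 26, 40, 45 and 50 h, in 5% DMSO/5% Cremophor EL/4% glucose or 5% glucose. Samples were taken at 60 h, five mice per group, and analysed by Dunnett's test against untreated controls.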
A general note: Real-time PCR tracks product formation cycle by cycle.

The subject of series [4] is Mus musculus. The experiment in a line: In vivo antifungal activity against Aspergillus fumigatus infected in ICR mouse assessed as reduction in serum-galactomannan at 30 mg/kg, iv administered at 2 to 50 hrs post-inoculation and measured after 60 hrs by GM analysis. The class given is functional, organism-based. Summed up:
as §2

Series [5] can be described thus: AUC in ICR mouse at 30 mg/kg, iv measured upto 360 mins by LC/MS/MS analysis. In kind it is ADME, organism-based. Set-up: route intravenous, dose 30 mg/kg, time <=360. To be noted: in vivo. A digest of the protocol: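 Male ICR mice, 6 weeks old. Dosed iv via tail vein at 30 mg/10 mL/kg (n = 3). The test agent was a solution in 5% DMSO, 5% Cremophor EL and 4% glucose; the reference azole was in 5% glucose. Blood (EDTA-2K plus heparin) was taken at 5, 30, 60, 180 and 360 min and spun to plasma. Proteins were precipitated with methanol before LC/MS/MS.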

Series [6] is described as follows: Unbound fraction in Sprague-Dawley rat at 0.5 mg/kg, iv measured upto 1440 mins by LC/MS/MS analysis. The class given is ADME, organism-based. Particulars: in vivo.
A short description of series [7]: Clearance in Sprague-Dawley rat at 0.5 mg/kg, iv measured upto 1440 mins by LC/MS/MS analysis. The class given is ADME, organism-based. Particulars: in vivo.
Series [8] is described as follows: Volume of distribution at steady state in Sprague-Dawley rat at 0.5 mg/kg, iv measured upto 1440 mins by LC/MS/MS analysis. To be noted: in vivo, read-out: Vdss. In kind it is ADME, organism-based.
For series [9], the system named is Aspergillus fumigatus. Description: Antifungal activity against Aspergillus fumigatus ATCC 204305 assessed as inhibition of fungal growth incubated for 48 hrs in presence of 50% heat-inactivated bovine serum by broth microdilution method. In kind it is functional. Particulars: ATCC 204305, 48 h, in the assay text read “incubated for 48 hrs” for “incubated for 24 hrs”. A digest of the protocol: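 Broth microdilution per CLSI M38-A2 with modifications. Conidia at about 1 × 10⁴ CFU/mL were grown for 48 h at 35 °C in YNB with 2% glucose and complete amino-acid mix, buffered to pH 7.0 with 50 mM MOPS. Medium was with or without 50% heat-inactivated bovine serum. MIC was the lowest concentration giving no visible growth.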
Background: In broth dilution the organism is exposed to a series of concentrations in liquid medium.

The subject of series [10] is Aspergillus fumigatus. Description: Inhibition of Sterol methyl transferase in Aspergillus fumigatus ATCC 204305 assessed as accumulation of lanosterol at 2 ug/mL measured per 100 mg of mycelia by LC/MS analysis (Rvb= 0 nmol). To be noted: dose 2.0 µg/ml. Summed up: (§3)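 Cultures of A. fumigatus ATCC 204305 (1 × 10⁴ CFU/mL in YNB with 2% glucose and amino-acid mix) were grown 24 h at 35 °C, then exposed to compound for 24 h. Mycelia were saponified in 25% ethanolic KOH at 85 °C for 1 h and extracted with n-hexane. Extracts were dried, redissolved in acetone at 200 μL per 100 mg dry mycelium, and analysed on a C18 column at 40 °C with acetonitrile gradient.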

For series [11], the system named is Aspergillus fumigatus. Description: Inhibition of Sterol methyl transferase in Aspergillus fumigatus ATCC 204305 assessed as accumulation of eburicol at 2 ug/mL measured per 100 mg of mycelia by LC/MS analysis (Rvb= 0 nmol). Particulars: dose 2.0 µg/ml. A digest of the protocol:
as §3

Series [12] concerns Aspergillus fumigatus. Description: Inhibition of Sterol methyl transferase in Aspergillus fumigatus ATCC 204305 assessed as accumulation of zymosterol at 2 ug/mL measured per 100 mg of mycelia by LC/MS analysis (Rvb= 0 nmol). Particulars: dose 2.0 µg/ml. Summed up: as §3
Series [13] has as its system Aspergillus fumigatus. The experiment in a line: Inhibition of Sterol methyl transferase in Aspergillus fumigatus ATCC 204305 assessed as accumulation of ergosterol at 2 ug/mL measured per 100 mg of mycelia by LC/MS analysis (Rvb= 144 nmol). To be noted: dose 2.0 µg/ml. Summed up: as §3
For series [14], the system named is Aspergillus fumigatus. The experiment in a line: Antifungal activity against Aspergillus fumigatus ATCC 204305 assessed as inhibition of fungal growth incubated for 48 hrs by broth microdilution method. Particulars: ATCC 204305, 48 h.
The subject of series [15] is Aspergillus fumigatus. Description: Antifungal activity against pan-azole resistant Aspergillus fumigatus SR47013 harbouring Cyp51A Y121F mutant assessed as inhibition of fungal growth incubated for 48 hrs by broth microdilution method. Particulars: SR47013, 48 h.

By AUC is commonly meant the area under the concentration-time curve, a measure of exposure. Low readings indicate less exposure, high ones more exposure. The term fraction unbound denotes the share of the substance not bound to proteins or other matrix. Read a low fraction unbound as extensive binding. What is called clearance is a measure of how efficiently the substance is removed, as volume per time. A high value points to efficient removal. A word on the MIC50: it is an inhibitory concentration at the 50% level, which refers to growth in some studies and to a panel of isolates in others. As a reminder, the MIC is the least concentration at which growth counts as inhibited.

Structures are written as SMILES. In brackets after ≈: the same amount, converted by molar mass. Activity calls are given as the source filed them. No cut-off for these calls is given here.

Turning to `CS(=O)(=O)c1ccc(-c2nc(-c3csc(N=C4NCCCN4)n3)cs2)cc1`, the remaining at 0.5 h, 0.5 µM in [1] is 87%; in [2], 53%. In addition, in the series on Mus musculus [3], the “log(activity)” value is listed as 4. For the same molecule, in the series with Mus musculus [4], the result was Active. The same molecule showed an AUC at 6 h in series [5] of 48200 ng·h/mL. In series [6], this molecule gave a fraction unbound at 24 h of 0.067. Besides, the clearance in series [7] amounted to 12.3 mL/min/kg. For the same molecule, the Vd in series [8] stood at 4.21 L/kg. In addition, the MIC50 was 4 µg/mL with Aspergillus fumigatus [9] and 2 µg/mL (≈ 4.77 µM) in the series with Aspergillus fumigatus [15]. For the same molecule, the Activity was found to be 40 nmol in the series with Aspergillus fumigatus [10], 1 nmol in the series on Aspergillus fumigatus [11], 0 nmol in the series with Aspergillus fumigatus [12] and 102 nmol in the series with Aspergillus fumigatus [13]. For the same molecule, the minimal inhibitory concentration (MIC) in the series on Aspergillus fumigatus [14] worked out at 2 µg/mL (≈ 4.77 µM).
